Consider 22 compounds from ChEMBL document CHEMBL3351550, “Synthesis and antiangiogenic activity of 6-amido-2,4,5-trimethylpyridin-3-ols” (2014).

Test [1] relates to Chorioallantoic membrane. Kind of test: Antiangiogenic activity in chicken chorioallantoic membrane assessed as inhibition of VEGF-induced blood vessel formation at 0.01 nmol/CAM treated 30 mins after VEGF addition measured after 3 days relative to control. It is filed as functional, cell membranes. Conditions: Gallus gallus. Put shortly:
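Chick embryo CAM; angiogenesis induced with VEGF (20 ng/CAM) before compound. Compound stock diluted in PBS to 1.0 μM, 10 μL applied to a disk on the CAM, giving 0.01 nmol/CAM. Read-out is the number of new blood vessel branch points in the area under the disk, compared against VEGF-treated CAMs.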

Test [2] relates to Chorioallantoic membrane. Kind of test: Antiangiogenic activity in human A549 cells inoculated with chicken chorioallantoic membrane assessed as inhibition of blood vessel branch points around tumor at 1 pmol/CAM after 5 days. It is filed as functional, Gallus gallus. The essentials:
(§1)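 A549 human lung cancer cells (2×10^6 cells/CAM) in Matrigel implanted on top of the CAM, with compound given once at implantation. New vessel branch points around the tumor were counted as for the VEGF CAM assay. Inhibition is relative to untreated CAMs, mean ± S.E.M. of at least six embryos.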

For test [3], the system named is A549. The test is described as follows: Antitumor activity in human A549 cells inoculated with chicken chorioallantoic membrane assessed as inhibition of tumor weight at 0.1 pmol/CAM after 5 days. It is filed as functional. The essentials: (§2)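 A549 cells (2×10^6 cells/CAM) in Matrigel inoculated onto chick CAM and treated once with compound at implantation. The tumor mass grown on the CAM was excised and weighed, and inhibition is relative to untreated controls, means ± S.E.M., at least six embryos.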

Test [4] concerns Chorioallantoic membrane. The test is described as follows: Antiangiogenic activity in chicken chorioallantoic membrane assessed as inhibition of VEGF-induced blood vessel formation treated 30 mins after VEGF addition measured after 3 days. It is filed as functional, cell membranes. The conditions noted are these: Gallus gallus. Put shortly: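 VEGF (20 ng/CAM)-induced angiogenesis on chick embryo CAM, with compound applied afterwards on a disk. New vessel branch points under the disk were counted at several doses, mean ± SEM, n at least six. ID50 taken from dose-response curves.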

For test [5], the system named is A549. Kind of test: Antitumor activity in human A549 cells inoculated with chicken chorioallantoic membrane assessed as inhibition of tumor weight at 1 pmol/CAM after 5 days. The test is classed as functional. The essentials:
as §2

Test [6] concerns Chorioallantoic membrane. Kind of test: Antiangiogenic activity in human A549 cells inoculated with chicken chorioallantoic membrane assessed as inhibition of blood vessel branch points around tumor at 0.1 pmol/CAM after 5 days. It is filed as functional, Gallus gallus. The essentials:
as §1

The subject of test [7] is Chorioallantoic membrane. Kind of test: Antiangiogenic activity in human A549 cells inoculated with chicken chorioallantoic membrane assessed as inhibition of blood vessel branch points around tumor at 0.01 pmol/CAM after 5 days. The test is classed as functional, Gallus gallus. The essentials:
as §1

The test system of test [8] is A549. The test is described as follows: Antitumor activity in human A549 cells inoculated with chicken chorioallantoic membrane assessed as inhibition of tumor weight at 0.01 pmol/CAM after 5 days. It is filed as functional. The essentials:
as §2

For test [9], the system named is A549. Kind of test: Antitumor activity in human A549 cells inoculated with chicken chorioallantoic membrane assessed as inhibition of tumor weight at 0.001 pmol/CAM after 5 days. It is filed as functional. Put shortly: as §2

Molecules are shown by their SMILES.

With `Cc1nc(NC(=O)CCCCl)c(C)c(C)c1O`, the inhibition in the test on Chorioallantoic membrane [1] turned out to be 70.2%.
Same read-out and setting: with `Cc1nc(NC(=O)CC(C)C)c(C)c(C)c1O` the figure was 75.6%.
In the case of `CN(C)c1ccc(/C=C2\C(=O)Nc3ccccc32)cc1`, the “inhibition (INH)” value in the test with Chorioallantoic membrane [2] is reported as 36.2%; in the test on A549 [3], 23.4%; with A549 [5] it was 26.8%; in the test with Chorioallantoic membrane [6] it was 25.1%; in the test with Chorioallantoic membrane [7], 20.8%; in the test with A549 [8], 16.2%. Besides, the ID50 with Chorioallantoic membrane [4] stood at 39.7 fmol. The inhibition in the test with Chorioallantoic membrane [1] is 78%.
As for `CCCCCCCC(=O)Nc1nc(C)c(O)c(C)c1C`, the inhibition in the test on Chorioallantoic membrane [1] is 74.7%.
Consider `Cc1nc(NC(=O)C(C)C)c(C)c(C)c1O`, for which the inhibition in the test with Chorioallantoic membrane [1] came out at 53.2%.
As for `CC(=O)Nc1ccc(O)cc1`, the ID50 in the test on Chorioallantoic membrane [4] turned out to be 397 fmol. Further, in the test on Chorioallantoic membrane [1], the inhibition turned out to be 77.9%.
Turning to `Cc1nc(NC(=O)c2ccccc2)c(C)c(C)c1O`, the inhibition with Chorioallantoic membrane [1] stood at 77.3%.
Consider `CCN(CC)CCNC(=O)c1c(C)[nH]c(/C=C2\C(=O)Nc3ccc(F)cc32)c1C`, for which the ID50 in the test on Chorioallantoic membrane [4] stood at 380 fmol. Further, the inhibition with Chorioallantoic membrane [1] worked out at 88.8%.
For the compound `CCCCCCCCCCCCCCCC(=O)Nc1nc(C)c(O)c(C)c1C`, in the test on Chorioallantoic membrane [1], the inhibition was 59.9%.
Take `Cc1nc(NC(=O)C(C)(C)C)c(C)c(C)c1O`: in the test on Chorioallantoic membrane [1], the inhibition was 73.2%.
On to `Cc1nc(NC(=O)c2ccc3c(c2)OCO3)c(C)c(C)c1O`, for which the inhibition in the test on Chorioallantoic membrane [1] is 64.8%.
Still for that read-out and setting: with `Cc1nc(NC(=O)Cc2ccccc2)c(C)c(C)c1O` the figure was 69.6%; with `Cc1nc(NC(=O)c2cccc3ccccc23)c(C)c(C)c1O`, 75.8%.
For the compound `Cc1nc(NC(=O)c2ccc(F)cc2)c(C)c(C)c1O`, in the test on Chorioallantoic membrane [1], the inhibition was found to be 75.3%.
On the same count and under the same terms, the figure for `Cc1nc(NC(=O)C2CCCCC2)c(C)c(C)c1O` is 76.3%; for `Cc1nc(NC(=O)CCc2ccccc2)c(C)c(C)c1O` it is 74.2%.
Same read-out and setting: the figure for `COc1ccc(C(=O)Nc2nc(C)c(O)c(C)c2C)cc1` is 69.7%.
Take `CC(=O)Nc1nc(C)c(O)c(C)c1C`: the “inhibition (INH)” value with A549 [3] stood at 37.9%; in the test with A549 [5], 47.7%; in the test on A549 [9], 20.3%; in the test on A549 [8], 34.2%. Further, in the test on Chorioallantoic membrane [4], the ID50 turned out to be 8.7 fmol. Also, in the test with Chorioallantoic membrane [1], the inhibition came out at 84.8%.
Regarding `Cc1nc(NC(=O)c2ccc(C(C)(C)C)cc2)c(C)c(C)c1O`, in the test on Chorioallantoic membrane [1], the inhibition came out at 74.2%.
Take `CCCCCCCCCCCC(=O)Nc1nc(C)c(O)c(C)c1C`: the “inhibition (INH)” value in the test with A549 [3] was found to be 31.3%; in the test on A549 [5], 38.2%; in the test with A549 [9], 21.7%; in the test on A549 [8], 26%. For the same compound, the ID50 in the test with Chorioallantoic membrane [4] worked out at 14.9 fmol. Further, the inhibition in the test on Chorioallantoic membrane [1] is 57.4%.
For the compound `Cc1nc(NC(=O)c2cccs2)c(C)c(C)c1O`, in the test with Chorioallantoic membrane [1], the inhibition was 74.8%.
For the compound `Cc1nc(NC(=O)C2CCCC2)c(C)c(C)c1O`, the “inhibition (INH)” value with A549 [3] was 45.1%; in the test on A549 [5] it was 62.7%; in the test on A549 [9], 13.2%; in the test on A549 [8] it was 24%. In the test on Chorioallantoic membrane [4], the ID50 was 3.6 fmol. For the same compound, the inhibition in the test on Chorioallantoic membrane [1] came to 81.8%.

In general, inhibition refers to the change of the read-out against control, counted positive when it falls.
